Each structure is given as a SMILES string.

This data set in a line: Toxicity liver stage against HepG2, at 10uM. Type of data set: cell-based. Particulars: human, HepG2-A16-CD81EGFP cells; read-out: INHIBITION
Set-up: test concentration 10 uM, cell line HepG2-A16-CD81EGFP. The essentials:
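Uninfected HepG2-A16-CD81EGFP cells, 3 × 10^3 per well, 1536-well, plated on prespotted compound at 10 μM final, parasite-free screening media added to match infected plates; puromycin 10 μM positive, DMSO 0.5% negative; run in parallel with 48 h PbLuc assay at 37 °C, 5% CO2; viability by CellTiter-Glo luminescence, normalized to controls.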
Turning to `COc1cc2cc(C(=O)O)n(C)c2c(OC)c1OC`, the cytotoxicity at 10 µM was found to be 12.8%.
In the case of `COc1ccsc1C(=O)NCCN1CCOCC1`, the cytotoxicity at 10 µM was found to be 6.57%.
Then `Cc1nc(Oc2ccccc2F)sc1C(=O)O`, with -11.2%.
Then `Cc1nc2oc(C(=O)N3CCOCC3)c(N)c2c2c1CCCC2`, with -2.8%; and `CC1CCN(C(=O)c2cn(-c3cc(N4CCOCC4)ncn3)cn2)CC1`, with 1.75%.
Then `Cn1cc(S(=O)(=O)NCC2CCN(C(=O)c3ccoc3)CC2)cn1`, with -3.82%; and `O=C1[C@H]2CN(C(=O)[C@H]3CCCO3)C[C@H]2CN1CC1CC1`, with -6.66%.
Consider `Cc1nc(N2CCCC2)nc2c1CN(C(=O)NC(C)C)CC2`, for which the cytotoxicity at 10 µM is 2.94%.
For the compound `O=C(CCc1nc2cccnc2[nH]1)NCc1ccc2c(c1)OCO2`, the cytotoxicity at 10 µM was 0.356%.
Then `C[C@H]1C(=O)NC[C@H]2CN(Cc3ccccc3)C[C@H]21`, with 1.47%; and `CCn1c(NCc2cccnc2)nc2c(C)nn(C)c2c1=O`, with 5.17%.
In the case of `Cc1ncc2c(n1)CCCC2NC(=O)c1ccc(Cn2cccn2)cc1` (configuration not stated) it was -7.55%; in that of `CNc1cccc(C2CCN(C(C)=O)CC2)n1`, 7.49%; in that of `Cn1ncc(Cl)c1C(=O)N1CCC(c2nnsc2S(C)(=O)=O)CC1`, -4.7%.
Then `CN(C)S(=O)(=O)N1CCC(c2n[nH]cc2-c2ccnc(N)c2)C1` (configuration not stated), with 8.81%.
Consider `Cc1ncc(C(=O)N2CCCC2(C)C(=O)N2CCOCC2)c(C)n1` (configuration not stated), for which the cytotoxicity at 10 µM was -0.681%.
For `CC(=O)N1CCOC(c2c(C(=O)O)sc3ccccc23)C1` (configuration not stated), the cytotoxicity at 10 µM was 5.76%.
Then `Cc1c[nH]nc1C1CCN(C(=O)Cn2cccn2)C1` (configuration not stated), with 3.09%.
Then `CCc1ccccc1Nc1noc2c1CN(C(=O)C1CCCO1)CC2` (configuration not stated), with -9.9%.
As to `CN1CCN(C(=O)C2CCN(c3cccnn3)CC2)CC1`, the cytotoxicity at 10 µM is -0.353%.
In the case of `CNc1cccc(C2CCN(C(=O)c3cccnc3)CC2)n1` it was -7.27%; in that of `CO[C@H]1CN(Cc2cc(F)ccc2F)CC[C@@]12CCCO2`, -8.49%; in that of `O=C1NCc2ccccc2CC12CCN(Cc1c(F)cccc1Cl)C2` (configuration not stated), 11.2%.
Then `CC(=O)c1sc(Nc2ccc(Cl)cn2)nc1C`, with 41.9%.
In the case of `COc1ccccc1C1(CNc2cn[nH]c(=O)c2Cl)CCOCC1` it was 0.152%.
Take `CN(C)S(=O)(=O)N1CCC(C(O)c2ccc(Cl)cc2)CC1` (configuration not stated): the cytotoxicity at 10 µM is -21.4%.
In the case of `O=C(Cc1ccon1)Nc1cncc(Br)c1O` it was 7.06%; in that of `CC(C)C(=O)NCc1cc(Br)ccc1F`, -3.98%; in that of `O=C(Nc1cc(C(F)(F)F)c[nH]c1=O)C1CCCO1` (configuration not stated), -0.37%.
In the case of `CCS(=O)(=O)NCC(=O)NC1(C)CCc2ccccc2C1` (configuration not stated) it was 2.22%.
Then `O=C(CN(Cc1cccc(F)c1)CC1CCCO1)N1CCCC1` (configuration not stated), with -7.29%.
Turning to `COc1ccc(C(=O)Cn2cnnc2[S+](C)[O-])cc1Cl` (configuration not stated), the cytotoxicity at 10 µM is -8.17%.
In the case of `COc1ncccc1NC(=O)N1CCC(C(=O)NC(C)C)CC1` it was -3.68%; in that of `CC(C)n1cc(CN2CCCN(C(=O)c3ccoc3)CC2)cn1`, -3.44%.
In the case of `Cc1cc(C)c(S(N)(=O)=O)cc1C(=O)NCC1Cc2ccccc2O1` (configuration not stated) it was -4.53%; in that of `O=C(CN1CCCC(CO)C1)NCCOc1cccc(Cl)c1` (configuration not stated), -12.2%; in that of `Cc1ccc(F)c2c1N(C(=O)c1cn(CC(=O)N(C)C)nn1)CCC2`, -9.17%.
With `CCS(=O)(=O)NCCNC(=O)N(Cc1ccc(C)o1)C(C)C`, the cytotoxicity at 10 µM was found to be 1.84%.
Then `CN(C)c1cccc(C(=O)N2CCn3c(nnc3-c3ccccc3)C2)c1`, with -0.375%; and `Cc1c(Br)cccc1CNC1(CCO)CCOCC1`, with -10.7%; and `Cn1cc(C(=O)Nc2cccc(CCN3CCCC3)c2)ccc1=O`, with 7.76%.
Then `CC(C)N1CCN(C(=O)c2ccccc2NCc2cccnc2)CC1`, with -19.4%; and `Cc1ccccc1N(CC(=O)NCCc1nnc2n1CCC2)S(C)(=O)=O`, with -0.69%.
In the case of `CC(C)c1nnc(NCCS(C)(=O)=O)s1`, the cytotoxicity at 10 µM is -1%.
Then `CCc1nnc(Sc2nn3cc(C)nc3s2)n1C`, with -3.64%.
In the case of `Cc1nc(S(=O)(=O)N2CCC3(CCCCC3)C2)cn1C` it was -4.2%.
For the compound `CC(=O)N1CCN(C(=O)NCCCN(C(C)C)S(C)(=O)=O)CC1`, the cytotoxicity at 10 µM is -14%.
Then `COC(=O)CN(Cc1ccccc1C)C(=O)CCNC(=O)C(C)(C)C`, with 12.9%.
Then `Cc1cc(C(=O)N2CCS(=O)(=O)CC2)c(C)o1`, with -16.8%.
Take `O=C(NCCCNCC1CNc2ccnn2C1)c1ccccc1` (configuration not stated): the cytotoxicity at 10 µM is -1.48%.
Consider `Cc1nc(Cn2c3c(ccc2=O)CC(NC(N)=O)CC3)cs1` (configuration not stated), for which the cytotoxicity at 10 µM was found to be 9.79%.
Then `CC(=O)c1ccccc1-c1cc(C(=O)O)cc(S(=O)(=O)NC(C)C)c1`, with 0.476%; and `Cc1nc(-c2ccncc2)ncc1C(C)NC(=O)C1=NN(C)C(=O)CC1` (configuration not stated), with -0.205%; and `Cc1cc(C[C@@H]2COC[C@@H]2NC(=O)CCN2Cc3ccccc3C2)on1`, with 3.86%.
In the case of `CNC(=O)c1ccnc(CC2COc3c(cccc3OC)C2)c1` (configuration not stated) it was 3.77%; in that of `Cc1cc(N2C[C@H](C3CC3)[C@@H](N)C2)nc(N2CCCCC2)n1`, -15.6%.
Then `CC(=O)NCCNC(=O)C1(Oc2cccnc2C)CCNCC1`, with 3.24%; and `COCC(=O)N1CCCC1c1ccc(C(=O)NCc2ccccc2Cl)s1` (configuration not stated), with -0.909%.
Consider `CC(Cc1cnccn1)NC(=O)c1cccc(CC2CCNCC2)c1` (configuration not stated), for which the cytotoxicity at 10 µM was -9.37%.
In the case of `CCN1CC2(CCC1=O)CCN(Cc1cccc(OC(F)F)c1)CC2` it was -16.5%; in that of `O=C(CCN1CCCCO1)N1CCC(CO)(Cc2ccccc2)CC1`, 7.26%; in that of `c1ccc2c(c1)cnn2CCCNC1CCOC2(CCOCC2)C1` (configuration not stated), -7.35%.
Then `CCN1CCN(C(=O)c2[nH]c3ccccc3c2Cl)[C@H]2CS(=O)(=O)C[C@H]21`, with -5.41%; and `CN1CCC(N(C)C[C@H]2CC[C@@H](Cc3cccc(CO)c3)O2)CC1`, with 0.224%; and `COC(=O)c1ccc(OC)c(OC23CCCN(CC2)C3)c1` (configuration not stated), with -13.9%.
In the case of `O=C(NC1CCC1)c1cccc(S(=O)(=O)NCc2nc(C3CC3)no2)c1` it was -0.0264%; in that of `COc1ccc(N2CCN(Cc3noc(CC(C)C)n3)C(C)C2=O)cc1` (configuration not stated), 4.11%.
As to `O=C(NCC1CCS(=O)(=O)C1)c1ccc2cccc(Cl)c2n1` (configuration not stated), the cytotoxicity at 10 µM is -10.1%.
Turning to `COC(=O)c1cc2c(=O)[nH]c(=O)n(CCc3ccccc3)c2nc1C`, the cytotoxicity at 10 µM is -4.74%.
In the case of `CSCCC1c2nc[nH]c2CCN1Cc1ccnc2ccccc12` (configuration not stated) it was 13.2%; in that of `Cn1ncc(NC(=O)c2noc3c2CCCC3)c1C(=O)N1CCCCC1`, -13.4%; in that of `Clc1cc(CN2CCCCC2Cn2cncn2)c2ncccc2c1` (configuration not stated), -12.9%.
Then `Cn1ncc2c(N3CCCN(C(=O)c4ccsc4)CC3)ncnc21`, with -10.6%; and `Cc1nnc(CN(Cc2ccc3c(c2)OCO3)C2CCCCC2)o1`, with -6.14%; and `Cc1ccc(CNC(=O)Cn2nc(-c3ccc(F)cc3)oc2=O)cc1F`, with -5.86%.
For `Cc1cc(C)n(CC2CCCN2C(=O)CCNc2ncccn2)n1` (configuration not stated), the cytotoxicity at 10 µM was -2.31%.
In the case of `CCc1noc(CNCCn2cc(C)cn2)n1` it was -2.54%; in that of `CCC(O)CN1CCN(C(=O)c2ccc3c(c2)COC3)CC1` (configuration not stated), -6.58%; in that of `CC(Cn1ccnc1)NC(=O)NCc1ccc2c(c1)OCCO2` (configuration not stated), -18.6%.
Then `CS(=O)(=O)c1cccc(C(N)c2ccc(F)cc2)c1` (configuration not stated), with -19.9%; and `c1cncc(-c2noc(CN3CCCC3Cn3cccn3)n2)c1` (configuration not stated), with -4.74%; and `Cc1cnn(CC2CCCN2C(=O)Cc2cccs2)c1` (configuration not stated), with -0.704%.
In the case of `Cc1ccc(C(=O)N2CCN(C(=O)Cc3ccccn3)CC2)c(C)c1` it was -4.74%.
In the case of `CC(NC(=O)NCCCN(C)S(C)(=O)=O)c1cccnc1` (configuration not stated), the cytotoxicity at 10 µM was -12.5%.
Then `Cc1ccc(CNC(=O)CCNS(C)(=O)=O)cc1`, with -5.07%.
Take `COc1ccnc(N2CCN(C(=O)c3ccc(Cl)o3)CC2)n1`: the cytotoxicity at 10 µM is -19.2%.
With `O=C(Cc1cccc2ccccc12)N1CCC(Nc2cccnn2)CC1`, the cytotoxicity at 10 µM was -17.1%.
Then `Cc1cnn(CC2CCCCN2CCC(=O)Nc2cc(C)on2)c1` (configuration not stated), with -0.674%.
Consider `CC(C)N1CCCCC1c1nc(N(C)C)ncc1I` (configuration not stated), for which the cytotoxicity at 10 µM was -3%.
For `CN(C)CCCN(Cc1cnn(C)c1)Cc1ccco1`, the cytotoxicity at 10 µM is 2.36%.
In the case of `Cc1cnc(N2CCC3(CCN(CC4CCCC4)C3=O)CC2)nc1` it was -6.54%; in that of `c1cncc(COCc2nnn3c2CN(Cc2ccsc2)CC3)c1`, 6.4%.
For the compound `CCN1C[C@@H]2CN(Cc3cccs3)C[C@@H]2C1=O`, the cytotoxicity at 10 µM is -3.19%.
`Cc1cccc(CN2C(=O)CO[C@@H]3CN(CCO)C[C@H]32)c1`: the cytotoxicity at 10 µM was -14.1%.
Then `O=C([C@@H]1COC[C@H]2CN(C3CCOCC3)C[C@H]21)N1CCCO1`, with -3.2%; and `Cc1nc(=O)c(CC(=O)N2C[C@H]3CC[C@@H](C2)N(CC2CCC2)C3)c[nH]1`, with 1.43%.
Regarding `CCC(C)NS(=O)(=O)c1ccc(C=Cc2onc(C)c2NC(C)=O)cc1` (configuration not stated), the cytotoxicity at 10 µM is -10.7%.

The record behind these values is ChEMBL document CHEMBL4513216, “Probing the Open Global Health Chemical Diversity Library for Multistage-Active Starting Points for Next-Generation Antimalarials” (ACS Infect Dis, 2020).
